The pEC50 is the EC50 on a negative log10 scale, so that one unit is a factor of ten.

Results on 1 molecule are retold here after ChEMBL document CHEMBL4715734, “Discovery of the Potent and Selective M1 PAM-Agonist N-[(3R,4S)-3-Hydroxytetrahydro-2H-pyran-4-yl]-5-methyl-4-[4-(1,3-thiazol-4-yl)benzyl]pyridine-2-carboxamide (PF-06767832): Evaluation of Efficacy and Cholinergic Side Effects” (J Med Chem, 2016).

Data set [1] deals with T1, Muscarinic acetylcholine receptor M4 (Homo sapiens, UniProt P08173).
T1 sequence (P08173 whole entry): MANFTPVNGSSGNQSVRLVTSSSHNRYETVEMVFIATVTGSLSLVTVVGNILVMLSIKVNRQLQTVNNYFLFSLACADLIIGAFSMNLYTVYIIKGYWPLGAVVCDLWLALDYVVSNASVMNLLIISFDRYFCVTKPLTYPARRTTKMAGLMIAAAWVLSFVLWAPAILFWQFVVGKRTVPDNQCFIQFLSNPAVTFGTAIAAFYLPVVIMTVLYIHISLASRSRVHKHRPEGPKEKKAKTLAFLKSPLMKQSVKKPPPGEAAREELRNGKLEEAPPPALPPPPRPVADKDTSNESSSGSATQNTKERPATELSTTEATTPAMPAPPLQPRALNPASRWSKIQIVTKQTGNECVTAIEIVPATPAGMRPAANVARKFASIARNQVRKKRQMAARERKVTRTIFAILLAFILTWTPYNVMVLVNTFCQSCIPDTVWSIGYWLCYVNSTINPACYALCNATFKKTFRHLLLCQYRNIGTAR
The data set can be described thus: Positive allosteric modulation of human recombinant muscarinic M4 receptor stably expressed in HEK cells assessed as increase in ACh-induced cAMP accumulation up to 10 uM measured after 10 mins by GloSensor cAMP Assay. In kind it is cell-based. In general terms: cAMP levels reflect the balance of adenylyl cyclase and phosphodiesterase activity.

A short description of data set [2]: Partial agonist activity at muscarinic M2/M3 receptor in Hartley guinea pig ileum assessed as stimulation of contraction. The format is tissue-based. As to conditions: Cavia porcellus; call rule not given here. Put shortly: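 Agonist mode used a guinea pig ileum tissue bath with the compound applied alone. Concentration–response curves were run with or without the non-selective muscarinic antagonist atropine. Contraction was expressed relative to the maximal carbachol response.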

In data set [3] the target is T2, Muscarinic acetylcholine receptor M2 (Homo sapiens, UniProt P08172).
T2 sequence (P08172 whole entry): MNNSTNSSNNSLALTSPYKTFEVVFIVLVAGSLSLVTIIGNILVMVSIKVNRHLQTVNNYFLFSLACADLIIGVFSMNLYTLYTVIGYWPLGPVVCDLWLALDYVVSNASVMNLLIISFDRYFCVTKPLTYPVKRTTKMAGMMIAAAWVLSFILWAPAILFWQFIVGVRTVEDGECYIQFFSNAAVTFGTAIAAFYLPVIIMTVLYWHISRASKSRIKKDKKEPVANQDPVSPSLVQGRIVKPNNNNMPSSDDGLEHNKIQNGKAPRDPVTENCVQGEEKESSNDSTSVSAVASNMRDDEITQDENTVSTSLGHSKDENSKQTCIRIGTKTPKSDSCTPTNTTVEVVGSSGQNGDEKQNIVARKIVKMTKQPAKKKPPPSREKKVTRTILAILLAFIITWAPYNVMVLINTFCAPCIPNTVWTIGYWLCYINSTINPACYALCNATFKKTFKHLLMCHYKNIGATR
As to the kind of experiment: Positive allosteric modulation of human recombinant muscarinic M2 receptor stably expressed in HEK cells assessed as increase in ACh-induced cAMP accumulation up to 10 uM measured after 10 mins by GloSensor cAMP Assay. The format is cell-based.

Data set [4] is described as follows: fCmax in rat at 15 mg/kg, po administered for 14 days. As to conditions: in vivo, 336 h, time 14 day. The format is ADME, organism-based. Put shortly: (§1)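 2-week repeat oral dosing in rats, 0.5% methylcellulose formulation; N=4/sex/dose; doses 3, 10, 30 (males)/15 (females) mg/kg; unbound exposures reported per dose and sex.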
The nature of data set [5]: Intrinsic clearance in human liver microsome. In kind it is ADME. As to conditions: liver microsomes, read-out: CLH. Background: Liver microsomes are vesicles of endoplasmic reticulum, rich in cytochrome P450 enzymes.
Data set [6] addresses T3, Muscarinic acetylcholine receptor M5 (Homo sapiens, UniProt P08912).
T3 sequence (P08912 whole entry): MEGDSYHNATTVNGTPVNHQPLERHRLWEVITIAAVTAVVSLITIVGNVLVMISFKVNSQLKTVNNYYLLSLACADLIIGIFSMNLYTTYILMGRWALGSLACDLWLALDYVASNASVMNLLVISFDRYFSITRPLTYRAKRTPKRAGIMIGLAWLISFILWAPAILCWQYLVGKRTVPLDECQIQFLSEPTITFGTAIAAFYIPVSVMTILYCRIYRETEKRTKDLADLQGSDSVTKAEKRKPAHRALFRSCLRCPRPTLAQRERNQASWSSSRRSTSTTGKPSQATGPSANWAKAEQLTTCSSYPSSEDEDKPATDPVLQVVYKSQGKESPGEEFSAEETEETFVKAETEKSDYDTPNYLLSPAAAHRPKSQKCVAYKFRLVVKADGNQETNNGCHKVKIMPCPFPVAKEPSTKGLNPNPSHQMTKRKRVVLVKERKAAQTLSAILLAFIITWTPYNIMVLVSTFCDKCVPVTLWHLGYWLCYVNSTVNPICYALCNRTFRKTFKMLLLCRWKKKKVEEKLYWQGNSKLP
The data set can be described thus: Positive allosteric modulation of human recombinant muscarinic M5 receptor stably expressed in CHO cells assessed as increase in Ach-induced accumulation of intracellular calcium level upto 10 uM incubated for 10 mins followed by addition of Ach at EC20 concentration by Fluo-8AM dye based FLIPR TETRA method. On the technique in general: Calcium assays in cells follow changes in intracellular calcium, usually with a dye or a luminescent sensor.

Data set [7] in a line: fCmax in dog at 0.3 mg/kg, po measured after 4 hrs using spray-dried dispersion formulation. As to conditions: in vivo. The format is ADME, organism-based, Canis lupus familiaris. The method, boiled down:
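Dogs from the crossover cardiovascular telemetry study (N=4), dosed orally at 0.3, 1 and 3 mg/kg; unbound Cmax extrapolated from 4 h post-dose in-life plasma samples.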

The nature of data set [8]: fCmax in rat at 3 mg/kg, po administered for 14 days. The format is ADME, organism-based. The following applies: in vivo, 336 h, time 14 day. The method, boiled down:
as §1

Data set [9] can be described thus: Unbound brain concentration in CD-1 mouse at 1 mg/kg, sc measured after 2 hrs by LC-MS/MS analysis. The format is ADME, organism-based. The following applies: in vivo.
The target in data set [10] is T4, Muscarinic acetylcholine receptor M1 (Rattus norvegicus) (UniProt P08482).
T4 sequence (whole entry): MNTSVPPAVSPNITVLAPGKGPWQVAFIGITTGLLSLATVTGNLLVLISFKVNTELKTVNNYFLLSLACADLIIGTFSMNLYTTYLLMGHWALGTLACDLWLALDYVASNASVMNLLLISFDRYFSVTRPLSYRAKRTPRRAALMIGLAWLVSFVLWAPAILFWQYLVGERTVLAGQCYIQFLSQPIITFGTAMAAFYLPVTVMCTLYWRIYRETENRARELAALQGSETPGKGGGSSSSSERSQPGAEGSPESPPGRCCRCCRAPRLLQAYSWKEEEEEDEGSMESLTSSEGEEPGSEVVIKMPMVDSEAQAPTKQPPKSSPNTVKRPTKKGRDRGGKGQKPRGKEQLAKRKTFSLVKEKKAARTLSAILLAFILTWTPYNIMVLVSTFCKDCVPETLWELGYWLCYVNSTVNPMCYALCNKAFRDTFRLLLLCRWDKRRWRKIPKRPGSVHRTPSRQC
The data set can be described thus: Agonist activity at muscarinic M1 receptor in Sprague-Dawley rat hippocampal slice assessed as increase in CA1 spiked rates by electrophysiological analysis. The following applies: filed as agonist.

The structures appear in SMILES notation. pEC50: −log10 of the molar value. Where only a bound is given, the exact number is not on record here.

In the case of `Cc1cnc(C(=O)N[C@H]2CCOC[C@@H]2O)cc1Cc1ccc(-c2cscn2)cc1`, the Activity entry was “Not Active” in data set [1], “Not Active” in data set [3], “Not Active” in [6] and “Dose-dependent effect” in data set [10]. Further, in data set [2], the pEC50 was 6.45. Besides, the figures for the fCmax in data set [4], in [7] and in data set [8] were 708 nM, 41 nM and 195 nM, respectively. Further, the CLint scaled in [5] is below 8 mL/min/kg. In data set [9], the “Drug uptake(free)” value is reported as 14.3 nM.
